What all share (type): functional, cell-based
One experiment relates to HepG2. Description: Antiproliferative activity against human HepG2 cells incubated for 48 hrs by MTT assay. The following applies: HepG2, 48 h. An outline of the steps:
(§1)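 Human tumour cells exposed to compounds for 48 h at 37 °C; viability read by MTT. Growth inhibition (%) measured in triplicate at 5, 10, 20, 40, 80 and 160 μM; data as mean ± standard deviation. IC50 calculated from percentage inhibition of cell growth.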

The nature of experiment [1]: Antiproliferative activity against human CaSki cells incubated for 48 hrs by MTT assay. The note with it: Ca-Ski. The essentials: as §1
The next experiment relates to HeLa. Description: Antiproliferative activity against human HeLa cells incubated for 48 hrs by MTT assay. An outline of the steps:
as §1

Here are results for 22 compounds from ChEMBL document CHEMBL3603770, “Synthesis and cytotoxic activities of 2-substituted (25R)-spirostan-1,4,6-triene-3-ones via ring-opening/elimination and 'click' strategy” (Bioorg Med Chem Lett, 2015).

Consider `C[C@@H]1CC[C@@]2(OC1)O[C@H]1C[C@H]3[C@@H]4C=CC5=CC(=O)C(OCc6cn(Cc7ccc(Cn8cc(COC9=C[C@@]%10(C)C(=CC9=O)C=C[C@H]9[C@@H]%11C[C@@H]%12O[C@]%13(CC[C@@H](C)CO%13)[C@@H](C)[C@@H]%12[C@@]%11(C)CC[C@@H]9%10)nn8)cc7)nn6)=C[C@]5(C)[C@H]4CC[C@]3(C)[C@H]1[C@@H]2C`, for which the IC50 (in the experiment on HepG2; in experiment [1]; in the experiment with HeLa) was above 100 µM each time.

Turning to `C[C@@H]1CC[C@@]2(OC1)O[C@H]1C[C@H]3[C@@H]4C=CC5=CC(=O)C(OCc6cn(CC(=O)c7cccc(O)c7)nn6)=C[C@]5(C)[C@H]4CC[C@]3(C)[C@H]1[C@@H]2C`, the results for the IC50 (with HepG2; in experiment [1]; with HeLa) were 45.6 µM, 9.4 µM and above 100 µM, respectively.

Turning to `CCOC1=C[C@@]2(C)C(=CC1=O)C=C[C@H]1[C@@H]3C[C@@H]4O[C@]5(CC[C@@H](C)CO5)[C@@H](C)[C@@H]4[C@@]3(C)CC[C@@H]12`, the IC50 (with HepG2; in experiment [1]; in the experiment with HeLa) was above 100 µM throughout.

As for `CC(C)COC1=C[C@@]2(C)C(=CC1=O)C=C[C@H]1[C@@H]3C[C@@H]4O[C@]5(CC[C@@H](C)CO5)[C@@H](C)[C@@H]4[C@@]3(C)CC[C@@H]12`, the values for the IC50 (in the experiment with HepG2; in experiment [1]; in the experiment with HeLa) were 53.4 µM, 33.5 µM and above 100 µM, respectively.

With `C[C@@H]1CC[C@@]2(OC1)O[C@H]1C[C@H]3[C@@H]4C=CC5=CC(=O)C(OCc6cn(-c7ccccc7)nn6)=C[C@]5(C)[C@H]4CC[C@]3(C)[C@H]1[C@@H]2C`, the concentration for half-maximal inhibition (IC50) (with HepG2; in experiment [1]; in the experiment on HeLa) was above 100 µM in each case.

Consider `CCOC(=O)Cn1cc(COC2=C[C@@]3(C)C(=CC2=O)C=C[C@H]2[C@@H]4C[C@@H]5O[C@]6(CC[C@@H](C)CO6)[C@@H](C)[C@@H]5[C@@]4(C)CC[C@@H]23)nn1`, for which the half-maximal inhibitory concentration (IC50) (in general, the point on the concentration scale where inhibition reaches its midpoint) in the experiment on HepG2 is 44 µM; in experiment [1], 68.9 µM; with HeLa, above 100 µM.

As to `Cc1ccc(C(=O)Cn2cc(COC3=C[C@@]4(C)C(=CC3=O)C=C[C@H]3[C@@H]5C[C@@H]6O[C@]7(CC[C@@H](C)CO7)[C@@H](C)[C@@H]6[C@@]5(C)CC[C@@H]34)nn2)cc1`, the results for the concentration for half-maximal inhibition (IC50) (with HepG2; in experiment [1]; with HeLa) were 76.1 µM, above 100 µM and above 100 µM, respectively.

Consider `C[C@@H]1CC[C@@]2(OC1)O[C@H]1C[C@H]3[C@@H]4C=CC5=CC(=O)C(OCc6cn(CC(=O)c7cccc(Br)c7)nn6)=C[C@]5(C)[C@H]4CC[C@]3(C)[C@H]1[C@@H]2C`, for which the concentration for half-maximal inhibition (IC50) in the experiment on HepG2 is 88.1 µM; in experiment [1], above 100 µM; with HeLa, above 100 µM.

For the compound `COc1ccc(C(=O)Cn2cc(COC3=C[C@@]4(C)C(=CC3=O)C=C[C@H]3[C@@H]5C[C@@H]6O[C@]7(CC[C@@H](C)CO7)[C@@H](C)[C@@H]6[C@@]5(C)CC[C@@H]34)nn2)cc1`, the IC50 (in the experiment with HepG2; in experiment [1]; with HeLa) was above 100 µM in each case.

Consider `C[C@@H]1CC[C@@]2(OC1)O[C@H]1C[C@H]3[C@@H]4C=CC5=CC(=O)C(OCc6cn(CC(=O)c7ccccc7)nn6)=C[C@]5(C)[C@H]4CC[C@]3(C)[C@H]1[C@@H]2C`, for which the figures for the IC50 (in the experiment with HepG2; in experiment [1]; in the experiment on HeLa) were 60.2 µM, 99 µM and above 100 µM, respectively.

Take `C[C@@H]1CC[C@@]2(OC1)O[C@H]1C[C@H]3[C@@H]4C=CC5=CC(=O)C(OCc6cn(CC(=O)c7ccc(Br)cc7)nn6)=C[C@]5(C)[C@H]4CC[C@]3(C)[C@H]1[C@@H]2C`: the values for the IC50 (with HepG2; in experiment [1]; in the experiment on HeLa) were 53.7 µM, above 100 µM and above 100 µM, respectively.

For the compound `CC(C)OC1=C[C@@]2(C)C(=CC1=O)C=C[C@H]1[C@@H]3C[C@@H]4O[C@]5(CC[C@@H](C)CO5)[C@@H](C)[C@@H]4[C@@]3(C)CC[C@@H]12`, the 50% inhibitory concentration (IC50) was 61.3 µM with HepG2, 29.3 µM in experiment [1] and above 100 µM in the experiment with HeLa.

Regarding `C#CCOC1=C[C@@]2(C)C(=CC1=O)C=C[C@H]1[C@@H]3C[C@@H]4O[C@]5(CC[C@@H](C)CO5)[C@@H](C)[C@@H]4[C@@]3(C)CC[C@@H]12`, the values for the IC50 (with HepG2; in experiment [1]; in the experiment on HeLa) were 90.7 µM, 23.2 µM and 57.4 µM, respectively.

On to `C[C@@H]1CC[C@@]2(OC1)O[C@H]1C[C@H]3[C@@H]4C=CC5=CC(=O)C(OCc6cn(Cc7ccccc7)nn6)=C[C@]5(C)[C@H]4CC[C@]3(C)[C@H]1[C@@H]2C`, for which the IC50 in the experiment on HepG2 was 53.4 µM; in experiment [1], 10.9 µM; in the experiment on HeLa, above 100 µM.

`CCCOC1=C[C@@]2(C)C(=CC1=O)C=C[C@H]1[C@@H]3C[C@@H]4O[C@]5(CC[C@@H](C)CO5)[C@@H](C)[C@@H]4[C@@]3(C)CC[C@@H]12`: the IC50 in the experiment with HepG2 was 61.6 µM; in experiment [1], 32.1 µM; in the experiment with HeLa, 80.3 µM.

Turning to `CC(=O)Cn1cc(COC2=C[C@@]3(C)C(=CC2=O)C=C[C@H]2[C@@H]4C[C@@H]5O[C@]6(CC[C@@H](C)CO6)[C@@H](C)[C@@H]5[C@@]4(C)CC[C@@H]23)nn1`, the figures for the 50% inhibitory concentration (IC50) (in the experiment with HepG2; in experiment [1]; in the experiment with HeLa) were 40.2 µM, 11.8 µM and 48.1 µM, respectively.

Regarding `COc1ccc(Cn2cc(COC3=C[C@@]4(C)C(=CC3=O)C=C[C@H]3[C@@H]5C[C@@H]6O[C@]7(CC[C@@H](C)CO7)[C@@H](C)[C@@H]6[C@@]5(C)CC[C@@H]34)nn2)cc1`, the IC50 is 41.8 µM in the experiment with HepG2, 67 µM in experiment [1] and above 100 µM in the experiment with HeLa.

`COC1=C[C@@]2(C)C(=CC1=O)C=C[C@H]1[C@@H]3C[C@@H]4O[C@]5(CC[C@@H](C)CO5)[C@@H](C)[C@@H]4[C@@]3(C)CC[C@@H]12`: the IC50 in the experiment on HepG2 was 77.1 µM; in experiment [1], 28.5 µM; with HeLa, above 100 µM.

For `C[C@@H]1CC[C@@]2(OC1)O[C@H]1C[C@H]3[C@@H]4C=CC5=CC(=O)C(OCc6cn(CC#N)nn6)=C[C@]5(C)[C@H]4CC[C@]3(C)[C@H]1[C@@H]2C`, the IC50 (in the experiment with HepG2; in experiment [1]; in the experiment on HeLa) was above 100 µM throughout.

Consider `C[C@@H]1CC[C@@]2(OC1)O[C@H]1C[C@H]3[C@@H]4C=CC5=CC(=O)C(OCc6cn(CC(=O)c7ccc(O)cc7)nn6)=C[C@]5(C)[C@H]4CC[C@]3(C)[C@H]1[C@@H]2C`, for which the 50% inhibitory concentration (IC50) in the experiment with HepG2 is 52.8 µM; in experiment [1] it was 98.7 µM; with HeLa it was above 100 µM.

As for `C[C@@H]1CC[C@@]2(OC1)O[C@H]1C[C@H]3[C@@H]4C=CC5=CC(=O)C(OCc6cn(Cc7ccc(CN=[N+]=[N-])cc7)nn6)=C[C@]5(C)[C@H]4CC[C@]3(C)[C@H]1[C@@H]2C`, the IC50 (in the experiment on HepG2; in experiment [1]; with HeLa) was above 100 µM each time.

`CCCCOC1=C[C@@]2(C)C(=CC1=O)C=C[C@H]1[C@@H]3C[C@@H]4O[C@]5(CC[C@@H](C)CO5)[C@@H](C)[C@@H]4[C@@]3(C)CC[C@@H]12`: the concentration for half-maximal inhibition (IC50) in the experiment with HepG2 was determined as 85 µM; in experiment [1] it was 39.5 µM; in the experiment on HeLa it was 71.6 µM.
